Experimental data collected from several papers.
Target: Serine/threonine-protein kinase DCLK1 (DCLK1, Homo sapiens, UniProt O15075)
Sequence (O15075 1-740, as in one of the studies): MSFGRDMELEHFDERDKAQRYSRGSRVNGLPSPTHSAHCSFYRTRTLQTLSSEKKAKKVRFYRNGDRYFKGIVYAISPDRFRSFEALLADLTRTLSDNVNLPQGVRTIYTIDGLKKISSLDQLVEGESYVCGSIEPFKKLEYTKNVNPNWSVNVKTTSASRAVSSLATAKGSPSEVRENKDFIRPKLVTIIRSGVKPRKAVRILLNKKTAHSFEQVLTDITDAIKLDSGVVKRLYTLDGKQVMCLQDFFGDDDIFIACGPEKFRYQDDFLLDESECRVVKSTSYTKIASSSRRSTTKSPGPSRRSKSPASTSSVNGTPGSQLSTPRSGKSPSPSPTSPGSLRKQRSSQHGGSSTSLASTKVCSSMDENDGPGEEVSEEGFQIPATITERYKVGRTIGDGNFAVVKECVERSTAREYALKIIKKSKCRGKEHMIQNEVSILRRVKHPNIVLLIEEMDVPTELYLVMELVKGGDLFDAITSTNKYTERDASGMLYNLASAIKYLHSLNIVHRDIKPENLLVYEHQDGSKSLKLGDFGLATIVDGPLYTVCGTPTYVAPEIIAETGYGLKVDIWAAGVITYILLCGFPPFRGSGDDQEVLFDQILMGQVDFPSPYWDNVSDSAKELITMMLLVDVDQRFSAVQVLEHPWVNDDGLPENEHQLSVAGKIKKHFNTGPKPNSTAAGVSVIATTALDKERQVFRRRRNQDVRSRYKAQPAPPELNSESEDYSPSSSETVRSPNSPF

| assay | conditions | endpoint | value | Compound |
| --- | --- | --- | --- | --- |
| binding | 1 µM | remaining binding | 96% | COc1ccc2oc(-c3ccc4nc(N)oc4c3)c/c(=N\c3ccccc3NC(=O)CCN)c2c1 |
| binding, competition with immobilised ligand | 0.5 µM | remaining binding | 68% | CCCCC(=O)Nc1ccc(-c2ccc3ncn(CCC)c(=O)c3c2)cn1 |
| enzyme activity, inhibitor | 1 µM | activity vs control | 102% | CC(C)S(=O)(=O)c1ccc2nccc(Nc3ccc4sc(C5CCCC5)nc4c3)c2c1 |
| binding, competition with immobilised ligand | 1 µM | remaining binding | 97% | CN1CCN(C(=O)c2ccc(NC(=O)Nc3ccc(N(C)c4ccnc(Nc5ccc(CS(C)(=O)=O)cc5)n4)cc3)cc2)CC1 |
| cell-free assay | 0.1 µM | remaining signal | 100% | C1=C/COCc2cc(ccc2OCCN2CCCC2)Nc2nccc(n2)-c2cccc(c2)COC/1 |
| enzyme activity, inhibitor | 1 µM | inhibition | 15% | CC#CC(=O)N1CCC[C@H]1c1nc(-c2ccc(C(=O)Nc3ccccn3)cc2)c2c(N)nccn12 |
| cell-free assay, competition with immobilised ligand | 25 µM | remaining binding | 91% | N#Cc1ccc(NC(=O)Nc2ccccc2)cc1 |
| enzyme activity, inhibitor | 1 µM | inhibition | 41% | C=CC(=O)N1CCC([C@@H]2CCNc3c(C(N)=O)c(-c4ccc(Oc5ccccc5)cc4)nn32)CC1 |
| cell-free assay | 1 µM | remaining signal | 75% | C[C@H]1CC[C@H](n2c3cnccc3c3cnc(Nc4ccc5c(n4)CCN(C(=O)CO)C5)nc32)CC1 |
